Reference: ChEMBL document CHEMBL3865805, “Discovery and antiplatelet activity of a selective PI3Kβ inhibitor (MIPS-9922)” (Eur J Med Chem, 2016)
≈ marks a conversion by molar mass, not a printed value. Calls of active or inactive are those of the source. No cut-off for these calls is given here.

How the values were obtained:
[1] = tested on: Mus musculus; assay: Antithrombosis activity in C57BL/6 mouse model of electrolytic injury induced occlusive thrombus formation assessed as prevention of arterial thrombi formation by measuring effect on carotid artery blood flow volume at 2.5 mg/kg, iv administered through bolus prior to electrolytic injury measured after 60 mins; type: functional, organism-based
Outline: (§1)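 Electrolytic injury to the mouse carotid artery; 2.5 mg/kg given iv in saline (n = 8) against saline control (n = 8). Carotid blood flow (ml/min per 100 g body weight) monitored after injury, and flow volume taken as area under the curve over the 60-min period; mean ± S.E.M.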

[2] = Apparent oral bioavailability in Sprague-Dawley rat at 20 mg/kg administered via gavage by LC-MS analysis; type: ADME, organism-based; conditions: in vivo, read-out: Fapp
Outline: (§2)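 Sprague Dawley rats, n=2 per route. Single dose: 3 mg/kg intravenous or 20 mg/kg oral. Plasma concentration followed over time. Half-life, volume of distribution, clearance, Tmax and oral bioavailability derived from the plasma concentration-time profiles.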

[3] = target: albumin (Homo sapiens, UniProt P02768); assay: Protein binding to human serum albumin by HPLC analysis; type: ADME; conditions: read-out: PB (converted)
Chain of albumin (P02768 whole entry, canonical isoform): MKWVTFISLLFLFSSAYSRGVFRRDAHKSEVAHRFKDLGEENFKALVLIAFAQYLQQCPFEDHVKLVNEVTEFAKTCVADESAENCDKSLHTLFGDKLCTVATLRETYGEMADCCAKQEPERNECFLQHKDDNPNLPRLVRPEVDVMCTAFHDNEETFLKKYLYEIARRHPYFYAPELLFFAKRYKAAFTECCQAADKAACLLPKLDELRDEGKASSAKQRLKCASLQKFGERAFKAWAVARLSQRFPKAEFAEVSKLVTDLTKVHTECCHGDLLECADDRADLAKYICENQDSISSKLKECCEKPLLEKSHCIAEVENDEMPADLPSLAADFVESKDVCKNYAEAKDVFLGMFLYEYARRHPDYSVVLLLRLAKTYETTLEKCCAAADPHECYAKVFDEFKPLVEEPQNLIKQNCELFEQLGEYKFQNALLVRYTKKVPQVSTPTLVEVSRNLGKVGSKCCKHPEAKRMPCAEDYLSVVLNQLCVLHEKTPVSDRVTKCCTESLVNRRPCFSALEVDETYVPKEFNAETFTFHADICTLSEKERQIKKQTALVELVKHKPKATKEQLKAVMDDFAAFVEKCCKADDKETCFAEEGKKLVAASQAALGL

[4] = target: T1, Phosphatidylinositol 4,5-bisphosphate 3-kinase catalytic subunit beta isoform (Homo sapiens, UniProt P42338); assay: Inhibition of PI3Kbeta in human platelet-rich plasma assessed as suppression of ADP-induced platelet aggregation preincubated for 5 mins followed by ADP stimulation after 10 mins by light transmission aggregometric analysis
T1 sequence (P42338 whole entry, looked up, canonical isoform): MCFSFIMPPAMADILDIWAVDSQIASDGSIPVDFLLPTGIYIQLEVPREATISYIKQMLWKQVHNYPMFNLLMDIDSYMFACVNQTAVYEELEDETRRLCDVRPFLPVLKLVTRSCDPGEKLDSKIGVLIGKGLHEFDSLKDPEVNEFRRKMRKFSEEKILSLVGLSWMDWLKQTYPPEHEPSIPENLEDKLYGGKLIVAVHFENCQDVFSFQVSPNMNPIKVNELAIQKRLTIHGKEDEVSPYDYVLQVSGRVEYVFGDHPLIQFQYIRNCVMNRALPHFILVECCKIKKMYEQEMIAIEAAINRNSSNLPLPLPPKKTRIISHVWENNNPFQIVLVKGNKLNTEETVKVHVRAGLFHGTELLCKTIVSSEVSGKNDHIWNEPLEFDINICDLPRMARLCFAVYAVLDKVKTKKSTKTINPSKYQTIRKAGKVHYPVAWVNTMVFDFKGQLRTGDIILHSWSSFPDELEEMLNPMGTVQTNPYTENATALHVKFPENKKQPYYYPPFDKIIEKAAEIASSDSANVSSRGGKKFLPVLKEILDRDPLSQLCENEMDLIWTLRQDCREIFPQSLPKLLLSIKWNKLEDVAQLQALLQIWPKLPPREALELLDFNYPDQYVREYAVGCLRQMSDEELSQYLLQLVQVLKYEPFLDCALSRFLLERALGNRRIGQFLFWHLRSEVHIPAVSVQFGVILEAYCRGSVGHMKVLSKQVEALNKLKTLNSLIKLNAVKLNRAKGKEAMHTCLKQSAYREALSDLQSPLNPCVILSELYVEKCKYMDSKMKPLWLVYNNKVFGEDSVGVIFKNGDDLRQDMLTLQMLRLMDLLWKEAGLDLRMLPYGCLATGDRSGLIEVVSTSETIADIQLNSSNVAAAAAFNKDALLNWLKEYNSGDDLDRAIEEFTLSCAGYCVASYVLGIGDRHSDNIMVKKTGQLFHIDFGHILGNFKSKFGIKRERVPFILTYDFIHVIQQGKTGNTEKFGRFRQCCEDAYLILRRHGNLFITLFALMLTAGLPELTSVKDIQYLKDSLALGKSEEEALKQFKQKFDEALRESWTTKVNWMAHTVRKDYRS
Outline: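 Human platelet-rich plasma stimulated with ADP; aggregation measured over a concentration range of inhibitor, and IC50 taken from the dose-response curve.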

[5] = Volume of distribution at steady state in Sprague-Dawley rat at 3 mg/kg, iv by LC-MS analysis; type: ADME, organism-based; conditions: in vivo, read-out: Vdss; outline: as §2
[6] = tested on: Rattus norvegicus; assay: Toxicity in Sprague-Dawley rat at 20 mg/kg, po administered via gavage or 3 mg/kg, iv; type: organism-based; conditions: in vivo
[7] = Effect on platelet translocation in human washed platelets at 0.1 to 5 uM; type: ADME, cell-based
[8] = Intrinsic clearance in rat liver microsomes at 1 uM after 60 mins in presence of NADPH by UPLC-MS analysis; type: ADME; conditions: read-out: CLH
[9] = tested on: Platelet; assay: Antiplatelet activity against human washed platelets assessed as reduction in shear-induced stationary platelet adhesion to vWF matrix preincubated for 5 mins followed by blood perfusion after 4 mins; type: functional, cell-based
Outline: (§3)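 Human whole blood, anticoagulated, perfused over a vWf matrix at 1800 s^-1 for 4 min; stationary platelet adhesion scored. Vehicle DMSO 0.25% taken as 100%. Drug tested up to 5 µM. t test against 0.1 µM drug.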

[10] = target: T1, Phosphatidylinositol 4,5-bisphosphate 3-kinase catalytic subunit beta isoform; assay: Inhibition of PI3Kbeta in human washed platelets assessed as suppression of ADP-induced integrin alpha2bbeta3 activation preincubated for 5 mins followed by ADP stimulation after 10 mins by OG-FNG-based FACS analysis
Outline: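 Washed human platelets stimulated with ADP (5 µM). Integrin αIIbβ3 activation read as Oregon-Green fibrinogen binding by flow cytometry. DMSO 0.25% control set as 100%. n = 3, mean ± SEM. t test against 0.001 µM drug.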

[11] = Tmax in Sprague-Dawley rat at 20 mg/kg, po via gavage by LC-MS analysis; type: ADME, organism-based; conditions: in vivo; outline: as §2
[12] = Aqueous solubility of compound at pH 2 by turbidimetric solubility assay; type: physicochemical; conditions: buffer
[13] = tested on: Mus musculus; assay: Toxicity in C57BL/6 mouse model of electrolytic injury induced occlusive thrombus formation assessed as excessive blood loss at 2.5 mg/kg, iv bolus administration; type: organism-based; conditions: in vivo
Outline: (§4)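 Mouse tail bleeding assay after 2.5 mg/kg iv (n = 8) against vehicle, 0.01% DMSO (n = 8). Tail bleeding time recorded; blood loss quantified as absorbance of haemoglobin at 575 nm.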

[14] = target: T2, Proteinase-activated receptor 1 (Homo sapiens) (UniProt P25116); assay: Inhibition of PAR1 in human washed platelets assessed as suppression of TRAP-induced integrin alpha2bbeta3 activation preincubated for 5 mins followed by TRAP stimulation after 10 mins by OG-FNG-based FACS analysis
T2 sequence (whole entry): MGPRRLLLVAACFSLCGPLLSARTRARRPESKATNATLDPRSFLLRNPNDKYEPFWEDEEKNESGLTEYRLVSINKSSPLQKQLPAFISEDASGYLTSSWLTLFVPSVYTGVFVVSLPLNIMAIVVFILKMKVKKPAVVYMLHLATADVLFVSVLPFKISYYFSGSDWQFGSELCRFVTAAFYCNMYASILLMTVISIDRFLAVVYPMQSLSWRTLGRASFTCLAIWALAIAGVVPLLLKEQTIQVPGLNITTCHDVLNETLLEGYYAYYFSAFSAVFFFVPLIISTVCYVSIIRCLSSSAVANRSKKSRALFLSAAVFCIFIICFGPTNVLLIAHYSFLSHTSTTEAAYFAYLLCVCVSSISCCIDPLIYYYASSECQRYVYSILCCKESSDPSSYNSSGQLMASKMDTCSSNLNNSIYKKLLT
Outline: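 Washed human platelets stimulated with TRAP at 0.5–1 µM, chosen by donor response. αIIbβ3 activation read as Oregon-Green fibrinogen binding by flow cytometry. DMSO 0.25% control set as 100%. n = 4-7, mean ± SEM.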

[15] = tested on: Mus musculus; assay: Toxicity in C57BL/6 mouse model of electrolytic injury induced occlusive thrombus formation assessed as increase in tail bleeding time at 2.5 mg/kg, iv bolus administration; type: organism-based; conditions: in vivo; outline: as §4
[16] = Antiplatelet activity against human washed platelets assessed as shear-induced stationary platelet adhesion to vWF matrix at 1 to 5 uM preincubated for 5 mins followed by blood perfusion after 4 mins relative to control; type: functional; outline: as §3
[17] = Distribution constant, logD of compound at pH 7.4; type: physicochemical; conditions: buffer
[18] = Intrinsic clearance in human liver microsomes at 1 uM after 60 mins in presence of NADPH by UPLC-MS analysis; type: ADME; conditions: read-out: CLH
[19] = Drug excretion in iv dosed rat urine by LC-MS analysis; type: ADME, organism-based; conditions: read-out: Drug excretion
[20] = target: T1, Phosphatidylinositol 4,5-bisphosphate 3-kinase catalytic subunit beta isoform; assay: Inhibition of PI3Kbeta in human washed platelets assessed as suppression of ADP-induced platelet aggregation at 0.5 uM preincubated for 5 mins followed by 25 uM ADP stimulation after 10 mins by light transmission aggregometric analysis
Outline: (§5)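 Washed human platelets in an aggregometer. Inhibitor at 0.5 µM. Aggregation induced by 5, 10 or 25 µM ADP; percent inhibition read.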

[21] = target: T1, Phosphatidylinositol 4,5-bisphosphate 3-kinase catalytic subunit beta isoform; assay: Inhibition of PI3Kbeta in human washed platelets assessed as suppression of ADP-induced platelet aggregation at 0.5 uM preincubated for 5 mins followed by 5 to 10 uM ADP stimulation after 10 mins by light transmission aggregometric analysis; outline: as §5
[22] = Plasma clearance in Sprague-Dawley rat at 3 mg/kg, iv by LC-MS analysis; type: ADME, organism-based; outline: as §2
[23] = Blood clearance in rat by LC-MS analysis; type: ADME, tissue-based; conditions: whole blood
[24] = target: T1, Phosphatidylinositol 4,5-bisphosphate 3-kinase catalytic subunit beta isoform; assay: Inhibition of PI3Kbeta in human washed platelets assessed as suppression of ADP-induced platelet aggregation preincubated for 5 mins followed by ADP stimulation after 10 mins by light transmission aggregometric analysis
Outline: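 Washed human platelets in a conventional aggregometer. Aggregation induced by ADP; IC50 taken from the dose-response curve.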

[25] = Effect on platelet tethering in human washed platelets at 0.1 to 5 uM; type: ADME, cell-based
[26] = Aqueous solubility of compound at pH 6.5 by turbidimetric solubility assay; type: physicochemical; conditions: buffer
[27] = Aqueous solubility of compound in saline; type: physicochemical; conditions: buffer
[28] = Clearance in rat by LC-MS analysis relative to hepatic blood flow; type: ADME, Liver; conditions: in vivo
[29] = tested on: Mus musculus; assay: Antithrombosis activity in C57BL/6 mouse model of electrolytic injury induced occlusive thrombus formation assessed as prevention of arterial thrombi formation by measuring effect on rate of carotid artery blood flow at 2.5 mg/kg, iv administered through bolus prior to electrolytic injury; type: functional, organism-based; outline: as §1
[30] = Stability in Sprague-Dawley rat plasma at […] after 4 hrs by UPLC-MS analysis; type: ADME, cell-free
[31] = Apparent half life in Sprague-Dawley rat at 3 mg/kg, iv by LC-MS analysis; type: ADME, organism-based; conditions: in vivo, read-out: t1/2(app); outline: as §2
[32] = Distribution constant, logD of compound at pH 3; type: physicochemical; conditions: buffer

N[C@@H](Cc1ccccc1)C(=O)N1CCN(c2nc(N3CCOCC3)nc(-n3c(C(F)F)nc4ccccc43)n2)CC1
Activity [1]: Active
bioavailability [2]: 26%
fraction unbound [3]: 0.03
inhibition [4]: Dose-dependent effect
Vd [5]: 8.6 L/kg
Activity [6]: Non-Toxic
Activity [7]: Non-Toxic
microsomal CLint at 1 µM [8]: 43 µL/min/mg
inhibition [9]: Dose-dependent effect
inhibition [10]: Dose-dependent effect
Tmax [11]: 1 to 4 h
solubility kinetic [12]: > 100 µg/mL
Activity [13]: Non-Toxic
inhibition [14]: Dose-dependent effect
Activity [15]: Non-Toxic
inhibition (INH) [16]: <=60%
logD [17]: 3.7
microsomal CLint at 1 µM [18]: 22 µL/min/mg
dose excreted [19]: < 0.1%
inhibition [20]: 15%
inhibition [21]: Active
clearance [22]: 67 mL/min/kg
clearance [23]: 39 mL/min/kg
inhibition [24]: Dose-dependent effect
Activity [25]: Non-Toxic
solubility kinetic [26]: 6.3 to 12.5 µg/mL (≈ 11.2 to 22.2 µM)
solubility [27]: Soluble
CL [28]: 60%
Activity [29]: Active
Stability [30]: Stable
half-life [31]: 2.8 to 3 h
logD [32]: 3
